Source: ChEMBL document CHEMBL1944532, “Synthesis and evaluation of anticancer activity of some novel 6-aryl-2-(p-sulfamylphenyl)-pyridazin-3(2H)-ones” (Eur J Med Chem, 2012)
The source made the active and inactive calls. No cut-off for these calls is given here.

Key:
[1] = system: OVCAR-5; assay: Cytotoxicity against human OVCAR5 cells assessed as cell growth at 10 uM after 48 hrs by SRB assay; type: functional; settings: OVCAR-5, 48 h, read-out: Activity
In short: (§1)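 NCI primary single-dose screen at 10^-5 M against the full panel of about 60 human tumor cell lines. Cells were in RPMI-1640 with 5% fetal calf serum and 2 mM L-glutamine and preincubated 24 h. Compound was given in DMSO with 48 h exposure. Growth was estimated by sulforhodamine B protein assay.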

[2] = system: TK-10; assay: Cytotoxicity against human TK10 cells assessed as cell growth at 10 uM after 48 hrs by SRB assay; type: functional; settings: TK-10, 48 h, read-out: Activity
In short: (§2)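 NCI primary one-dose screen at 10^-5 M against the full panel of about 60 human tumour cell lines, run to the NCI Drug Evaluation Branch protocol.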

[3] = system: RPMI-8226; assay: Cytotoxicity against human RPMI8226 cells assessed as cell growth at 10 uM after 48 hrs by SRB assay; type: functional; settings: RPMI-8226, 48 h, read-out: Activity; in short: as §1
[4] = system: KM12; assay: Cytotoxicity against human KM12 cells assessed as cell growth at 10 uM after 48 hrs by SRB assay; type: functional; settings: KM12, 48 h, read-out: Activity; in short: as §1
[5] = system: SK-MEL-5; assay: Cytotoxicity against human SK-MEL-5 cells assessed as cell growth at 10 uM after 48 hrs by SRB assay; type: functional; settings: SK-MEL-5, 48 h, read-out: Activity; in short: as §2
[6] = system: UO-31; assay: Cytotoxicity against human UO31 cells after 48 hrs by SRB assay; type: functional; settings: UO-31, 48 h
In short: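 NCI 60-cell-line five-dose screen. Cells were grown in 1640 medium with 5% fetal calf serum and 2 mM L-glutamine, with inoculum density set by cell line, and pre-incubated 24 h. Compound in DMSO was added at 10^-4 to 10^-8 M (10-fold steps) with 48 h continuous exposure. Growth was read by SRB protein assay, and GI50, TGI and LC50 were derived from dose-response.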

[7] = system: NCI-H460; assay: Cytotoxicity against human NCI-H460 cells assessed as cell growth at 10 uM after 48 hrs by SRB assay; type: functional; settings: NCI-H460, 48 h, read-out: Activity; in short: as §1
[8] = system: A549; assay: Cytotoxicity against human A549/ATCC cells assessed as cell growth at 10 uM after 48 hrs by SRB assay; type: functional; settings: A549, 48 h, read-out: Activity
In short: (§3)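 NCI primary single-dose screen at 10^-5 M against the ~60 human tumour cell line panel. Cells grown in RPMI-1640 with 5% fetal calf serum and 2 mM L-glutamine and pre-incubated 24 h before compound addition. Compound added from DMSO solution with 48 h exposure. Growth read by sulforhodamine B protein staining.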

[9] = system: M14; assay: Cytotoxicity against human M14 cells assessed as cell growth at 10 uM after 48 hrs by SRB assay; type: functional; settings: M14, 48 h, read-out: Activity; in short: as §1
[10] = system: NCI-H460; assay: Cytotoxicity against human NCI-H460 cells after 48 hrs by SRB assay; type: functional; settings: NCI-H460, 48 h
In short: (§4)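 NCI five-dose screen on the ~60-line human tumor panel. Cells grown in RPMI-1640 with 5% fetal calf serum and 2 mM L-glutamine, seeded at line-dependent density and preincubated 24 h. Compound added from DMSO at 10-fold dilutions from 10^-4 to 10^-8 M, continuous exposure 48 h. Growth read by sulforhodamine B protein stain. GI50, TGI and LC50 derived per line.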

[11] = system: COLO 205; assay: Cytotoxicity against human COLO205 cells after 48 hrs by SRB assay; type: functional; settings: COLO 205, 48 h
In short: (§5)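 NCI ~60-line panel in RPMI-1640 with 5% fetal calf serum and 2 mM L-glutamine, pre-incubated 24 h. Compound in DMSO tested at five 10-fold concentrations (10^-4 to 10^-8 M) with 48 h continuous exposure. Growth measured by sulforhodamine B protein assay. GI50 (50% net growth inhibition), TGI (total inhibition) and LC50 (50% net cell death) derived from dose-response.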

[12] = system: MDA-MB-468; assay: Cytotoxicity against human MDA-MB-468 cells assessed as cell growth at 10 uM after 48 hrs by SRB assay; type: functional; settings: MDA-MB-468, 48 h, read-out: Activity; in short: as §1
[13] = system: HCT-15; assay: Cytotoxicity against human HCT15 cells assessed as cell growth at 10 uM after 48 hrs by SRB assay; type: functional; settings: HCT-15, 48 h, read-out: Activity; in short: as §3
[14] = system: Malme-3M; assay: Cytotoxicity against human MALME-3M cells assessed as cell growth at 10 uM after 48 hrs by SRB assay; type: functional; settings: read-out: Activity; in short: as §1
[15] = system: OVCAR-4; assay: Cytotoxicity against human OVCAR4 cells assessed as cell growth at 10 uM after 48 hrs by SRB assay; type: functional; settings: OVCAR-4, 48 h, read-out: Activity; in short: as §1
[16] = system: SW-620; assay: Cytotoxicity against human SW620 cells assessed as cell growth at 10 uM after 48 hrs by SRB assay; type: functional; settings: SW-620, 48 h, read-out: Activity; in short: as §2
[17] = system: K562; assay: Cytotoxicity against human K562 cells assessed as cell growth at 10 uM after 48 hrs by SRB assay; type: functional; settings: K562, 48 h, read-out: Activity; in short: as §3
[18] = system: A549; assay: Cytotoxicity against human A549/ATCC cells after 48 hrs by SRB assay; type: functional; settings: A549, 48 h; in short: as §5
[19] = system: OVCAR-8; assay: Cytotoxicity against human OVCAR8 cells after 48 hrs by SRB assay; type: functional; settings: OVCAR-8, 48 h; in short: as §4
[20] = system: SR; assay: Cytotoxicity against human SR cells assessed as cell growth at 10 uM after 48 hrs by SRB assay; type: functional; settings: read-out: Activity; in short: as §2
[21] = system: PC-3; assay: Cytotoxicity against human PC3 cells assessed as cell growth at 10 uM after 48 hrs by SRB assay; type: functional; settings: PC-3, 48 h, read-out: Activity; in short: as §1
[22] = system: COLO 205; assay: Cytotoxicity against human COLO205 cells assessed as cell growth at 10 uM after 48 hrs by SRB assay; type: functional; settings: COLO 205, 48 h, read-out: Activity; in short: as §3
[23] = system: A498; assay: Cytotoxicity against human A498 cells assessed as cell growth at 10 uM after 48 hrs by SRB assay; type: functional; settings: A498, 48 h, read-out: Activity; in short: as §3
[24] = system: U-251; assay: Antitumor activity against human U251 cells implanted in mouse dosed qd for 4 days by formazan dye-based hollow fiber assay; type: functional, organism-based
In short: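 Cells grown inside polyvinylidene fluoride hollow fibers; each line implanted into both intraperitoneal and subcutaneous compartments in mice. Compound given ip at two doses on a QD x 4 schedule. Fibers then recovered and viable cell mass measured by formazan dye conversion. Scored 2 per dose giving ≥50% reduction in viable cell mass (%T/C 50).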

[25] = system: RXF 393; assay: Cytotoxicity against human RXF393 cells assessed as cell growth at 10 uM after 48 hrs by SRB assay; type: functional; settings: RXF 393, 48 h, read-out: Activity; in short: as §1

**Q.** `CCc1ccc(-c2ccc(=O)n(-c3ccc(S(N)(=O)=O)cc3)n2)cc1` was tested. Which growth at 10 µM [1] did it give?
**A.** The growth at 10 µM was 91.6%.

**Q.** And the growth at 10 µM [2]?
**A.** Its growth at 10 µM is 76.8%.

**Q.** And the growth at 10 µM [3]?
**A.** The growth at 10 µM was -29.9%.

**Q.** What about the growth at 10 µM [4] of the same compound?
**A.** The growth at 10 µM was 13.6%.

**Q.** What about the growth at 10 µM [5] of the same compound?
**A.** The growth at 10 µM was 12.9%.

**Q.** What about the LC50 [6] of the same compound?
**A.** The LC50 was > 100 µM.

**Q.** What about the GI50 ([6]; read-out: GI50) of the same compound?
**A.** Its GI50 is > 100 µM.

**Q.** And the GI50 ([6]; read-out: pGI50 (converted))?
**A.** Its GI50 is > 100 µM.

**Q.** What about the TGI ([6]; read-out: pTGI) of the same compound?
**A.** Its TGI is > 100 µM.

**Q.** And the growth at 10 µM [7]?
**A.** Its growth at 10 µM is 12.6%.

**Q.** What about the growth at 10 µM [8] of the same compound?
**A.** The growth at 10 µM was 18%.

**Q.** What about the growth at 10 µM [9] of the same compound?
**A.** The growth at 10 µM was 17.7%.

**Q.** And the LC50 [10]?
**A.** The LC50 was 63.1 µM.

**Q.** What about the GI50 ([10]; read-out: GI50) of the same compound?
**A.** Its GI50 is 0.438 µM.

**Q.** And the GI50 ([10]; read-out: pGI50 (converted))?
**A.** Its GI50 is 0.437 µM.

**Q.** And the TGI ([10]; read-out: pTGI (converted))?
**A.** The TGI was 4.47 µM.

**Q.** And the LC50 [11]?
**A.** The LC50 was > 100 µM.

**Q.** What about the GI50 ([11]; read-out: GI50) of the same compound?
**A.** Its GI50 is 0.976 µM.

**Q.** And the GI50 ([11]; read-out: pGI50 (converted))?
**A.** Its GI50 is 0.977 µM.

**Q.** What about the TGI ([11]; read-out: pTGI (converted)) of the same compound?
**A.** Its TGI is 30.9 µM.

**Q.** What about the growth at 10 µM [12] of the same compound?
**A.** Its growth at 10 µM is 7.89%.

**Q.** What about the growth at 10 µM [13] of the same compound?
**A.** The growth at 10 µM was 29.7%.

**Q.** And the growth at 10 µM [14]?
**A.** The growth at 10 µM was 35.6%.

**Q.** What about the growth at 10 µM [15] of the same compound?
**A.** Its growth at 10 µM is 74.5%.

**Q.** What about the growth at 10 µM [16] of the same compound?
**A.** Its growth at 10 µM is 35%.

**Q.** What about the growth at 10 µM [17] of the same compound?
**A.** Its growth at 10 µM is 11%.

**Q.** And the LC50 [18]?
**A.** The LC50 was > 100 µM.

**Q.** What about the GI50 ([18]; read-out: GI50) of the same compound?
**A.** The GI50 was 2.58 µM.

**Q.** What about the GI50 ([18]; read-out: pGI50 (converted)) of the same compound?
**A.** Its GI50 is 2.57 µM.

**Q.** What about the TGI ([18]; read-out: pTGI) of the same compound?
**A.** The TGI was > 100 µM.

**Q.** And the LC50 [19]?
**A.** The LC50 was > 100 µM.

**Q.** What about the GI50 ([19]; read-out: GI50) of the same compound?
**A.** The GI50 was 11 µM.

**Q.** What about the GI50 ([19]; read-out: pGI50 (converted)) of the same compound?
**A.** Its GI50 is 11 µM.

**Q.** What about the TGI ([19]; read-out: pTGI) of the same compound?
**A.** Its TGI is > 100 µM.

**Q.** What about the growth at 10 µM [20] of the same compound?
**A.** Its growth at 10 µM is -11.9%.

**Q.** And the growth at 10 µM [21]?
**A.** The growth at 10 µM was 35%.

**Q.** And the growth at 10 µM [22]?
**A.** The growth at 10 µM was 26%.

**Q.** And the growth at 10 µM [23]?
**A.** Its growth at 10 µM is 40.3%.

**Q.** What about the Activity [24] of the same compound?
**A.** Its Activity is “inactive”.

**Q.** And the growth at 10 µM [25]?
**A.** Its growth at 10 µM is -31.8%.
